Results: ChEMBL document CHEMBL1255483, “Intra- and extracellular activities of dicloxacillin against Staphylococcus aureus in vivo and in vitro” (Antimicrob Agents Chemother, 2010)
In brackets after ≈: the same amount, converted by molar mass. Activity calls are given as the source filed them. The rule behind the calls is not given here.

Tests used:
[1] = AUC (24 hrs) in NMRI mouse at 300 mg/kg, sc; type: ADME, organism-based; parameters: time < 24 hr, dose 300 mg/kg, route subcutaneous; details: plasma
Procedure, shortened: (§1)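 Single subcutaneous DCX doses given to NMRI mice. Blood was collected into EDTA tubes, and plasma drug was assayed by microbiological bioassay with S. lutea ATCC 9391 (detection limit 1.5 mg/liter, linear to 100 mg/liter). Values came from noncompartmental analysis. Terminal half-life was fitted monoexponentially to the last four time points. AUC24 combined the trapezoidal rule over mean points with exact integration of the fitted curve extrapolated to 24 h.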

[2] = organism: Mus musculus; test: Protein binding in NMRI mouse infected with Staphylococcus aureus E19977 at 90 mg/l by ultrafiltration; type: ADME, organism-based; details: in vivo
Procedure, shortened: (§2)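 Plasma binding was measured by ultrafiltration. EDTA blood from healthy mice, or from NMRI mice infected intraperitoneally for 6 h with E19977, was spiked with DCX at 10–400 mg/liter, with PBS controls. Samples were held 1 h at 37°C, then centrifuged through 30-kDa filters at 3,000 × g for 8 min at 37°C. Total and filtrate drug were measured by S. lutea bioassay.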

[3] = test system: Staphylococcus aureus; test: Antimicrobial activity against Staphylococcus aureus ATCC 25923 by broth microdilution method at pH 7.4
[4] = Half-life in NMRI mouse at 60 mg/kg, sc; type: ADME, organism-based; parameters: dose 60 mg/kg, route subcutaneous; details: in vivo; procedure, shortened: as §1
[5] = test system: Staphylococcus aureus; test: Bacteriostatic activity against Staphylococcus aureus ATCC 25923 infected in human THP-1 cells at compound MIC after 24 hrs; type: functional, organism-based
Procedure, shortened: (§3)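 Human THP-1 macrophages were infected with opsonized S. aureus at 4 bacteria per macrophage for 45 min. Non-phagocytized bacteria were removed by washing and a brief incubation in PBS with gentamicin 50 mg/liter. Cells were then incubated up to 24 h with DCX over a wide range of extracellular concentrations. The read-out was Δlog CFU per mg cell protein versus time zero (n = 3), with sigmoidal fitting and Cstatic by interpolation.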

[6] = fT>MIC in Staphylococcus aureus E19977 infected NMRI mouse at 120 mg/kg administered every 24 hrs; type: functional
Procedure, shortened: (§4)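 Calculated percentage of 24 h at steady state that free plasma DCX exceeds the strain MIC (microdilution, pH 7.4). Concentrations were simulated from single subcutaneous dose plasma curves in NMRI mice (S. lutea bioassay), adjusted with a square-root model of concentration-dependent free fraction from ultrafiltration. The regimen was dosed subcutaneously in mice infected intraperitoneally with 10^7.4 CFU, and peritoneal CFU were read after 24 h of therapy.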

[7] = test system: Staphylococcus aureus; test: Bacteriostatic activity against Staphylococcus aureus ATCC 25923 infected in human THP-1 cells at MIC after 24 hrs; type: functional, organism-based; procedure, shortened: as §3
[8] = Half-life in NMRI mouse at 120 mg/kg, sc; type: ADME, organism-based; parameters: dose 120 mg/kg, route subcutaneous; details: in vivo; procedure, shortened: as §1
[9] = test system: Staphylococcus aureus; test: Antimicrobial activity against Staphylococcus aureus E19977 infected in human THP-1 cells after 24 hrs; type: functional, organism-based; details: E19977, THP-1, 24 h; procedure, shortened: as §3
[10] = fT>MIC in Staphylococcus aureus E19977 infected NMRI mouse at 76 mg/kg administered every 2 hrs; type: functional; procedure, shortened: as §4
[11] = test system: Staphylococcus aureus; test: Bactericidal activity against Staphylococcus aureus ATCC 25923 infected in human THP1 cells assessed as log reduction in bacterial count at 100 times MIC after 24 hrs by time-kill assay; type: functional, THP-1
Procedure, shortened: (§5)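 Intracellular model in THP-1 macrophages: opsonized S. aureus was added at 4 bacteria per macrophage for 45 min. Non-phagocytized bacteria were removed by washing and brief PBS incubation with gentamicin (50 mg/liter). Cells were then incubated up to 24 h with a wide range of extracellular dicloxacillin concentrations. Result is change in log₁₀ CFU per mg cell protein from time zero. n = 3.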

[12] = fT>MIC in Staphylococcus aureus E19977 infected NMRI mouse at 120 mg/kg administered every 6 hrs; type: functional; procedure, shortened: as §4
[13] = organism: Mus musculus; test: Protein binding in NMRI mouse at 60 mg/l by ultrafiltration; type: ADME, organism-based; details: in vivo; procedure, shortened: as §2
[14] = test system: Staphylococcus aureus; test: Antimicrobial activity against Staphylococcus aureus E19977 infected in human THP1 cells assessed as log reduction in bacterial count at MIC after 24 hrs by time-kill assay; type: functional, THP-1; procedure, shortened: as §5
[15] = Ratio of fCmax in NMRI mouse at 120 mg/kg administered every 24 hrs to MIC for Staphylococcus aureus E19977; type: functional
Procedure, shortened: (§6)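 Free Cmax/MIC was modelled, not measured. Single-dose subcutaneous plasma curves from NMRI mice were projected to the multiple-dose regimens. Free fraction came from a square-root fit of unbound fraction versus total concentration. Binding was measured by ultrafiltration of mouse plasma spiked with 10–400 mg/liter and held 1 h at 37°C. MIC was for strain E19977.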

[16] = Ratio of fAUC (24 hrs) in NMRI mouse at 200 mg/kg administered every 4 hrs to MIC for Staphylococcus aureus E19977; type: functional
Procedure, shortened: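 Computed from modelled dosing regimens, not measured directly. Single subcutaneous doses were given to NMRI mice, and plasma was assayed by S. lutea bioassay. AUC24 came from noncompartmental analysis, with terminal exponential extrapolation to 24 h. The free fraction came from a square-root fit to ultrafiltration protein-binding data, with saturable binding included. MIC was by broth microdilution.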

[17] = Ratio of fCmax in NMRI mouse at 30 mg/kg administered every 2 hrs to MIC for Staphylococcus aureus E19977; type: functional; procedure, shortened: as §6
[18] = Ratio of fCmax in NMRI mouse at 400 mg/kg administered every 12 hrs to MIC for Staphylococcus aureus E19977; type: functional; procedure, shortened: as §6
[19] = test system: Staphylococcus aureus; test: Bactericidal activity against Staphylococcus aureus E19977 assessed as log change in bacterial count after 24 hrs; type: functional
Procedure, shortened: (§7)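 Extracellular broth time- and concentration-kill test. The inoculum was ~10⁶ CFU/ml, exposed to a wide range of DCX concentrations, with CFU counted after 5 and 24 h. The read-out was Δlog CFU/ml versus time zero (mean ± SD, n = 3). A sigmoidal fit with slope 1 gave Emax and EC50. Cstatic was read by graphical interpolation as the concentration giving no change from the inoculum.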

[20] = test system: Staphylococcus aureus; test: Antimicrobial activity against Staphylococcus aureus ATCC 25923 infected in human THP-1 cells after 24 hrs; type: functional, organism-based; details: ATCC 25923, THP-1, 24 h; procedure, shortened: as §3
[21] = Half-life in NMRI mouse at 30 mg/kg, sc; type: ADME, organism-based; parameters: dose 30 mg/kg, route subcutaneous; details: in vivo; procedure, shortened: as §1
[22] = organism: Mus musculus; test: Protein binding in NMRI mouse infected with Staphylococcus aureus E19977 at 270 mg/l by ultrafiltration; type: ADME, organism-based; details: in vivo; procedure, shortened: as §2
[23] = test system: Staphylococcus aureus; test: Bacteriostatic activity against Staphylococcus aureus ATCC 25923 infected in human THP-1 cells at 100 times MIC after 5 hrs; type: functional, organism-based; procedure, shortened: as §3
[24] = test system: Staphylococcus aureus; test: Bactericidal activity against Staphylococcus aureus E19977 assessed as log reduction in bacterial count at 10 times MIC after 5 hrs by time-kill assay; type: functional
Procedure, shortened: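 Broth time-kill: MSSA at 10⁶ CFU/ml exposed to a wide range of dicloxacillin concentrations. CFU counted after 5 and 24 h and expressed as change in log₁₀ CFU/ml from time zero. Multiples refer to the MIC by CLSI microdilution at pH 7.4. n = 3.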

[25] = test system: Staphylococcus aureus; test: Antimicrobial activity against Staphylococcus aureus ATCC 25923 after 24 hrs; type: functional, organism-based; details: ATCC 25923, 24 h; procedure, shortened: as §7
[26] = test system: Staphylococcus aureus; test: Bactericidal activity against Staphylococcus aureus ATCC 25923 infected in human THP1 cells assessed as log reduction in bacterial count at 10 times MIC after 24 hrs by time-kill assay; type: functional, THP-1; procedure, shortened: as §5
[27] = Ratio of fCmax in NMRI mouse at 240 mg/kg administered every 6 hrs to MIC for Staphylococcus aureus E19977; type: functional; procedure, shortened: as §6

## Cc1onc(-c2c(Cl)cccc2Cl)c1C(=O)N[C@@H]1C(=O)N2[C@@H]1SC(C)(C)[C@@H]2C(=O)O [DICLOXACILLIN]
[1]
  AUC at 24 h: 726 µg·h/mL
[2]
  Activity: 85.6%
[3]
  MIC: 0.125 µg/mL (≈ 0.266 µM)
[4]
  half-life: 25 min
[5]
  Activity: Active
[6]
  fT>MIC: 9.44%
[7]
  Activity: Active
[8]
  half-life: 22 min
[9]
  EC50: 0.31 µg/mL (≈ 0.659 µM)
[10]
  fT>MIC: 100%
[11]
  FC: <1
[12]
  fT>MIC: 37.78%
[13]
  Activity: 89.5%
[14]
  FC: 1
[15]
  Ratio: 61.6
[16]
  fAUC/MIC: 616.07 h
[17]
  Ratio: 6.27
[18]
  Ratio: 291.53
[19]
  Emax: -3.81 deltalog10CFU/ml
[20]
  EC50: 0.04 µg/mL (≈ 0.085 µM)
[21]
  half-life: 19 min
[22]
  Activity: 80.7%
[23]
  Activity: Active
[24]
  FC: <1
[25]
  EC50: 0.06 µg/mL (≈ 0.128 µM)
[26]
  FC: <1
[27]
  Ratio: 136.18
